Experimental data: ChEMBL document CHEMBL3045796, “Neonicotinoid insecticides: molecular features conferring selectivity for insect versus mammalian nicotinic receptors” (J Agric Food Chem, 2000)
pIC50: −log10 of the molar value.

What was measured:
[1] = molecular target: Neuronal acetylcholine receptor subunit alpha-7 (Homo sapiens, UniProt P36544); test: Inhibition of [125I]alpha-BGT binding to alpha7 nicotinic acetylcholine receptor in Homo sapiens (human) SH-SY5Y cells
[2] = molecular target: T1, Acetylcholine receptor subunit beta-like 2 (Drosophila melanogaster, UniProt P25162); test: Inhibition of [3H]IMI binding to Drosophila melanogaster neuronal acetylcholine receptor
T1 sequence (P25162 whole entry): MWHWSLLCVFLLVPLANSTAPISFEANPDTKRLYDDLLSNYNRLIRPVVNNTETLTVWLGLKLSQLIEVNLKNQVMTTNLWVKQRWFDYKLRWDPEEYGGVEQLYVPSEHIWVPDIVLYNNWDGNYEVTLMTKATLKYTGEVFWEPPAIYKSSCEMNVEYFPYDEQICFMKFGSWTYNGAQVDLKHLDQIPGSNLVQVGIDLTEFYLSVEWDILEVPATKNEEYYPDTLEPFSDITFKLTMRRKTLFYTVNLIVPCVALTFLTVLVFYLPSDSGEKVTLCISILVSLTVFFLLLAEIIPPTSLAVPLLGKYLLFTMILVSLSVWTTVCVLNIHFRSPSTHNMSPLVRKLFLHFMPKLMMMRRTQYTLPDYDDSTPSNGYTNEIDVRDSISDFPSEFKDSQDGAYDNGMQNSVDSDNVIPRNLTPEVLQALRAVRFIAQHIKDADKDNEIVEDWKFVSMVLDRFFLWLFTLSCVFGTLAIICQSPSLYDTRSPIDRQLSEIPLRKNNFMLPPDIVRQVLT

[3] = molecular target: Neuronal acetylcholine receptor subunit alpha-3 (Homo sapiens, UniProt P32297); test: Inhibition of [3H]nicotine binding to alpha3 nicotinic acetylcholine receptor in Homo sapiens (human) SH-SY5Y cells co-expressing beta2beta4alpha5 Nicotinic acetylcholine receptor subunits; type: cell-based
[4] = molecular target: Neuronal acetylcholine receptor subunit alpha-4 (Mus musculus, UniProt O70174); test: Inhibition of [3H]nicotine binding to alpha4 nicotinic acetylcholine receptor in Mus musculus (mouse) M10 cells co-expressing beta2 nicotinic acetylcholine receptor subunits; type: cell-based
[5] = test system: Musca domestica; test: Toxicity against Musca domestica (house fly) dosed with compound through intra-thoracic injection pre-treated with 100 ug/g metabolic detoxification inhibitor O-propyl O-(2-propynyl)phenylphosphonate; type: functional
[6] = molecular target: Acetylcholine receptor subunit alpha (Homo sapiens, UniProt P02708+P07510+P11230+Q07001); test: Inhibition of [125I]alpha-BGT binding to alpha1 nicotinic acetylcholine receptor in Homo sapiens (human) TE671 cells co-expressing gammaalpha1deltabeta1 nicotinic acetylcholine receptor subunits
[7] = Toxicity in ip dosed Mus musculus (mouse); type: organism-based; settings: in vivo
[8] = Retention time under neutral conditions using H20/MeOH (1:1) mobile phase by HPLC method; type: physicochemical
Method in brief: (§1)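 Reversed-phase HPLC at a flow rate of 0.7 mL/min, with a void volume of 2.46 min. Each retention time is the mean of three runs under that mobile-phase condition.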

[9] = Retention time under acidic conditions using H20/MeOH mobile phase containing 0.1% TFA (1:1) by HPLC method; type: physicochemical
Method in brief: as §1

[10] = Retention time under basic conditions using 20 mM Na2HPO4 (pH9.9)/MeOH (1:1) mobile phase by HPLC method; type: physicochemical; settings: buffer, pH 9.9
Method in brief: as §1

[11] = molecular target: Acetylcholine receptor subunit alpha (Homo sapiens) (UniProt P02708); test: Inhibition of […] binding to alpha1 nicotinic acetylcholine receptor in Homo sapiens (human) TE671 cells co-expressing gammaalpha1deltabeta1 nicotinic acetylcholine receptor at >300 uM; type: cell-based; settings: TE-671
Chain of Acetylcholine receptor subunit alpha (Homo sapiens) (P02708 whole entry): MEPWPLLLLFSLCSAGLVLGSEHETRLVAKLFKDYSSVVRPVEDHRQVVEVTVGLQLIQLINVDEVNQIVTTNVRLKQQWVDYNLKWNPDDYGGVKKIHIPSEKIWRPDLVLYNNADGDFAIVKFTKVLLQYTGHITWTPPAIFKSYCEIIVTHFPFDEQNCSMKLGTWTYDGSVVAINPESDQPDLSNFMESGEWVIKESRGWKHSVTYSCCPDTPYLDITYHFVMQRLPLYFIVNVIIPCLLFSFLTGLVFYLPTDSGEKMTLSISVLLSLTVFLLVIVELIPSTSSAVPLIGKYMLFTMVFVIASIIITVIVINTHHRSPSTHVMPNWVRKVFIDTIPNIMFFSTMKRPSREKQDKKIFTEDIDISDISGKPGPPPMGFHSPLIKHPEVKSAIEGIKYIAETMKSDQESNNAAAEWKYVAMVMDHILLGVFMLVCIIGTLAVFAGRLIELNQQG

Chain of Neuronal acetylcholine receptor subunit alpha-3 (P32297 whole entry): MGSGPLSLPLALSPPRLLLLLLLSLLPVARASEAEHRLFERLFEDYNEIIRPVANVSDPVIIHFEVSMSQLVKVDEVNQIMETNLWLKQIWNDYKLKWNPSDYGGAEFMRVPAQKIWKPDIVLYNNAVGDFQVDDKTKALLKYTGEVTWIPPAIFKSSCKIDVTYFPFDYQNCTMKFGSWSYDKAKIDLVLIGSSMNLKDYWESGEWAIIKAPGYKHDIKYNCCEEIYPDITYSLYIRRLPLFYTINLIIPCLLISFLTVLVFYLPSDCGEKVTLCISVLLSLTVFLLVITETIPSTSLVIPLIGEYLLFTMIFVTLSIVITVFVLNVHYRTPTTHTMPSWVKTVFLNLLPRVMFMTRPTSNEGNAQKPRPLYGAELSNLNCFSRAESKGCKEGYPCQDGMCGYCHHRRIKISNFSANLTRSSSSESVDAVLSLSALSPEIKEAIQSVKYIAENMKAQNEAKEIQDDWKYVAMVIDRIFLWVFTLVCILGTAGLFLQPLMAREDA
Chain of Neuronal acetylcholine receptor subunit alpha-7 (P36544 whole entry): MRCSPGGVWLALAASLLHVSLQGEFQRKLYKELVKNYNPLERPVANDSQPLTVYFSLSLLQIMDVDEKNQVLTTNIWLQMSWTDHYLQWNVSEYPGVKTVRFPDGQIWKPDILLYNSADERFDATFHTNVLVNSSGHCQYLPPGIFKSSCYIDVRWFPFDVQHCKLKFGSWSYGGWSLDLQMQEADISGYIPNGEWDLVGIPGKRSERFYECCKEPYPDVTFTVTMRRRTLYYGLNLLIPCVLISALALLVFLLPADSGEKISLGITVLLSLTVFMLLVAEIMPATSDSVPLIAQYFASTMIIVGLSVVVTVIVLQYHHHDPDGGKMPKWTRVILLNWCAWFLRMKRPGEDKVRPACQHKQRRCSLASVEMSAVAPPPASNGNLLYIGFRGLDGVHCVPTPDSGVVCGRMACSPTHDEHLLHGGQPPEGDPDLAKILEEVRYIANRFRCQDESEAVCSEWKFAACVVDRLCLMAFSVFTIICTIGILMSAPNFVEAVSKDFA
Chain of Acetylcholine receptor subunit alpha (P02708 whole entry, one chain of several): as the sequence (P02708 whole entry) above
Chain of Neuronal acetylcholine receptor subunit alpha-4 (O70174 whole entry): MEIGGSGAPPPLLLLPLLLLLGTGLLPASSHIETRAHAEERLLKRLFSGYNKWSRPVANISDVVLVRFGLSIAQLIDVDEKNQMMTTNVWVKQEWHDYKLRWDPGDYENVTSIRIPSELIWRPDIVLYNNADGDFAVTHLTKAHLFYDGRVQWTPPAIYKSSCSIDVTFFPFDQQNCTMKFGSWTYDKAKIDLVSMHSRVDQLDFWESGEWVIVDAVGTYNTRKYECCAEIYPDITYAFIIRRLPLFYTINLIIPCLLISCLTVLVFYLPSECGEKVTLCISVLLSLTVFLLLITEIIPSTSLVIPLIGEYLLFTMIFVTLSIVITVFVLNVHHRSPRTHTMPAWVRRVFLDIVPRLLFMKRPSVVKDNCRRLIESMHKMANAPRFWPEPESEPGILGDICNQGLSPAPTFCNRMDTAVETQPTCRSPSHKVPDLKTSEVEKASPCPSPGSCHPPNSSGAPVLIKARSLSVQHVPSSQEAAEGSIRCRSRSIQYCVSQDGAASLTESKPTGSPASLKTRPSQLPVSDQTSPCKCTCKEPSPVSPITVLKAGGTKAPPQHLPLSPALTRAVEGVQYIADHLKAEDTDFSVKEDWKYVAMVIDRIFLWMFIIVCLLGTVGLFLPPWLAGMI

Structure (SMILES) | pIC50 [1] | pIC50 [2] | pIC50 [3] | pIC50 [4] | LD50 [5] [mg/kg] | pIC50 [6] | LD50 [7] [mg/kg] | Retention_time [8] [min] | Retention_time [9] [min] | Retention_time [10] [min] | inhibition [11] [%]
O=[N+]([O-])/C=C1/NCCCN1Cc1ccc(Cl)nc1 | 6.00 | 9.43 | 6.74 | 7.10 | 0.08 | 4.09 | 10 |  |  |  | 
N=c1sccn1Cc1ccc(Cl)nc1 | 5.40 | 6.73 |  | 8.85 | > 5 | 5.10 | 0.7 | 3.02 | 2.98 | 4.21 | 
Clc1ccc(C2CC3CCC2N3)cn1 (racemic) [EPIBATIDINE] | 7.51 | 6.37 |  | 10.43 | > 25 | 6.80 | 0.06 |  |  |  | 
N=C1SCCN1Cc1ccc(Cl)nc1 [DESCYANOTHIACLOPRID] | 5.22 | 6.70 |  | 8.36 | > 5 | 5.22 | 0.7 | 3 | 2.84 | 4.23 | 
N=C1NCCN1Cc1ccc(Cl)nc1 [DESNITROIMIDACLOPRID] | 5.00 | 5.82 | 7.85 | 8.09 | > 5 | 4.96 | 6 | 2.9 | 2.8 | 4.24 | 
O=[N+]([O-])/N=C1\NCCN1Cc1ccc(Cl)nc1 [IMIDACLOPRID] |  |  |  |  | 0.02 |  |  |  |  |  | 39
O=[N+]([O-])NC1=NCCN1Cc1ccc(Cl)nc1 [IMIDACLOPRID] | 3.57 | 8.34 | 4.85 | 5.59 |  | < 3.52 | 40 | 4.84 | 4.87 | 4.82 | 
CN1CCC[C@H]1c1cccnc1 [NICOTINE] |  | 5.40 |  |  | > 50 | 4.68 | 6 | 3.18 | 3.16 | 11.23 | 
N#C/N=C1\SCCN1Cc1ccc(Cl)nc1 [THIACLOPRID] | 4.00 | 8.57 |  | 6.07 | 0.03 | 3.92 | 25 | 6.06 | 6.07 | 6.05 | 
